ERp5 inh: ERp5 (human) disulfide isomerase inhibition | Q15084 | ERp5 insulin aggregation, absorbance 650 nm, 90 min | inhibition, % at 9.99 µM | hit rate 0.05% among 350,000 | AID 651711;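 active = mean replicate inhibition above about 25%, with every replicate also reaching it, limit read from the data, passing the limit was not always enough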
MLL AF4-AF9 inh: MLL-AF4/AF9 protein interaction inhibition. AlphaScreen, biotin-AF4 peptide binding to FLAG-AF9. inhibition, % at 10 µM. hit rate 0.47% among 350,000. AID 651704;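 active = every replicate reaching a set inhibition limit, whatever the replicate mean, cut at about 25% in these data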;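 also: 0% = plate neutral control median and 100% = total signal loss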
FN deposit inh: fibronectin deposition inhibition; hit rate 0.086% among 350,000; AID 743247; AH1F fibroblasts, Alexa488-fibronectin deposition fluorescence, overnight; inhibition, % at 12.6 µM;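 active = mean inhibition across replicates of 30% or more, regardless of how many single replicates reach that level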;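 also: positive control wells lacked labelled fibronectin entirely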
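Material: AH1F fibroblast monolayer depositing Alexa488-labelled fibronectin into matrix | Input: 10000 AH1F cells/well | Medium: DMEM plus 2% serum, read in PBS | Reagent: Alexa488-fibronectin, 24 nM final in well | Compound dosing: One dose per compound, pinned | Schedule: 1 h adhesion, overnight exposure | Measured by: Fluorescence at 485 nm excitation, 525 nm emission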
SIRT5 block: sirtuin-5 (human) deacylase inhibition. AID 652115. Q9NXA8. Purified SirT5, succinyl-peptide AMC, trypsin-coupled fluorescence. hit rate 1.1% among 330,000. inhibition, % at 15 µM; in the data active = inhibition above about 15%
Target sequence (Q9NXA8 whole entry, looked up): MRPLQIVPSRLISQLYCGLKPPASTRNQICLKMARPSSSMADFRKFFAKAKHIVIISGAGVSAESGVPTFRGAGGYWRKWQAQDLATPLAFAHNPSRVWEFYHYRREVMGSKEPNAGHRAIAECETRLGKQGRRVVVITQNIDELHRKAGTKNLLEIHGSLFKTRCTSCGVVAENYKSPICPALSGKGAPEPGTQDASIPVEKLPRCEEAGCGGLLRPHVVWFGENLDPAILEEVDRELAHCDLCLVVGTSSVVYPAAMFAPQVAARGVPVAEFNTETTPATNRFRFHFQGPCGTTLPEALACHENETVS
PDI inh: blocks human protein disulfide isomerase activity. P07237. PDI insulin aggregation turbidity, A650, 90 min. inhibition, % at 10 µM. hit rate 0.052% among 350,000;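 active = mean inhibition across replicates of 30% or more, whatever share of single replicates reach that level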
* marks the source's active call; other numbers are inactive results; . = no result shown; ! = not confirmed by another sample. Most compounds without a hit are left out; they make up all but 1.3% or so of the library.

SMILES	ERp5 inh	MLL AF4-AF9 inh	FN deposit inh	SIRT5 block	PDI inh
CCCS(=O)(=O)NCCc1cc2c(C)ccc(C)c2[nH]c1=O	0	-6	-5	-2	-8
COCCCN1C(=O)C(CC(=O)NC(c2ccccc2)c2ccccc2)CC(C(=O)N(C)C)=C1C (stereo unspecified)	4	-2	-2	-4	4
C(=C\c1ccccc1)/C=N/N1CCN(Cc2ccccc2)CC1	-6	44*	-3	-2	-1
Cc1ccc(SC(C)c2nc(-c3ccccc3)no2)cc1 (stereo unspecified)	.	.	.	.	10
COc1ccc(/C=N/Nc2cc(C)nc3ccc(Br)cc23)cc1	1	13	3	-3	-1
NC(=O)CN1CCOCCOCCN(CC(N)=O)CCOCC1	.	.	.	.	2
COc1cc(CC(NC(C)=O)C(=O)NC2CCN(C(=O)Nc3ccccc3C)CC2)cc(OC)c1 (stereo unspecified)	5	1	-8	17*	-4
O=C(NCC1CCCO1)c1ccc(Br)o1 (stereo unspecified)	-2	1	-13	2	1
COc1cc(C2CC(=O)NC3=C2C(=O)CC(C)(C)C3)ccc1O (stereo unspecified)	.	-1	-5	.	-17
COc1cccc(-c2ccc3c(c2)O[C@H](CN(C)C(=O)c2ccccc2F)[C@@H](C)CN([C@H](C)CO)S3(=O)=O)c1	-1	-2	.	2	.
C[C@@H]1CN([C@H](C)CO)C(=O)c2cc(NC(=O)Nc3cccc4ccccc34)ccc2O[C@@H]1CN(C)C(=O)Nc1cccc2ccccc12	33*	-1	.	7	.
COc1ccc(C2=Nn3c(nnc3-c3ccccc3F)SC2)cc1OC1CCCC1	1	11	21	20*	-7
O=C(C[C@@H]1CC[C@@H](NC(=O)Nc2cccc(F)c2)[C@H](CO)O1)NCC1CC1	0	-4	-11	22*	.
N=C1SC(c2ccccc2)C(=O)N1c1ncc(Cc2ccccc2Cl)s1 (stereo unspecified)	.	.	-1	.	-3
O=C(Nc1ccnn1C1CCN(C(=O)c2ccc(C(F)(F)F)cc2)CC1)C1CC1	3	2	3	23*	-3
Cc1noc(C)c1CSCC(=O)Nc1cc(Cl)ccc1N1CCCCC1	14	-2	0	8	-1
C[C@@H]1CN([C@H](C)CO)S(=O)(=O)c2ccc(-c3cncnc3)cc2O[C@H]1CN(C)Cc1ccncc1	2	5	.	17*	.
Cc1cc(NC(=O)Nc2ccccc2F)ccc1Br	1	-3	39*	-9	-15
Cc1noc(C)c1S(=O)(=O)Nc1ccc2c(c1)CC(=O)N([C@H](C)CO)C[C@@H](C)[C@H](CN(C)S(=O)(=O)c1ccc(F)cc1)O2	-13	-2	.	1	.
Nc1c(/C=C2/C=CC(=O)C(O)=C2)c(=O)nc2sc(CC(=O)N3CCOCC3)nn12	0	-9	-4	34*	-4
CCOC(=O)N1CCN(C(=O)C2CCC(=O)N(Cc3cccc(C(F)(F)F)c3)C2)CC1 (stereo unspecified)	-1	0	1	21*	7
CC(=Cc1ccccc1)C=C1SC(=S)N(CCCC(=O)Nc2ccc(C(=O)O)c(O)c2)C1=O	-2	14	-6	60*	7
Cc1nnc(SCC(=O)Nc2ncc3c(n2)CC(c2ccccc2)CC3=O)s1 (stereo unspecified)	2	.	-4	28*	14
COc1cc(/C=N/NC(=O)c2nonc2N)cc(OC)c1OC	-5	-3	-1	18*	7
COCCNC(=O)C[C@@H]1C[C@H]2c3cc(NC(=O)NC4CCCC4)ccc3O[C@H]2[C@@H](CO)O1	82*	1	.	-9	.
SMILES	ERp5 inh	MLL AF4-AF9 inh	FN deposit inh	SIRT5 block	PDI inh
C[C@@H]1CN([C@@H](C)CO)C(=O)c2cc(/C=C/c3ccccc3)cnc2O[C@@H]1CN(C)S(=O)(=O)c1ccc(F)cc1	-1	1	7	32*!	14
CC1=Nc2cc(C(=O)O)ccc2Sc2ccc(Br)cc21	13	1	2	23*	8
Cc1nn(Cc2c(F)c(F)c(F)c(F)c2F)c(C)c1NC(=O)c1nn(C)cc1Br	1	-2	.	2	-2
O=C(CN1C(=O)NC2(CCCCCC2)C1=O)Nc1ccc(Cl)c([N+](=O)[O-])c1	0	-1	5	-7	-12
C/C(=N\NC(=O)Cn1nc(C)cc1C)c1ccc([N+](=O)[O-])cc1	-3	-4	3	-1	5
CCCNC(=O)C1(C)CCCN(Cc2cccc(Oc3ccccc3)c2)C1 (stereo unspecified)	1	0	-2	20*	0
NNC(=O)c1cc(-c2ccc(O)cc2)nc2ccc(Br)cc12	10	0	-1	2	40*
Cc1cc2oc(=O)cc(COC(=O)Cn3cnnn3)c2cc1C(C)C	.	.	-2	.	3
CCOC(=O)C1CCN(C(=O)Cn2cc(C(=O)OC)c3ccccc32)CC1	1	-2	-6	18*	1
C[C@H]1CN([C@@H](C)CO)C(=O)c2cc(NC(=O)Nc3ccc4c(c3)OCO4)ccc2O[C@@H]1CN(C)Cc1ccc(C(=O)O)cc1	-4	-1	.	4	.
